Each structure is given as a SMILES string. Several values for one entry are separate records, joined by “and”; a condition that tells them apart may be missing. Identical values can stand only once.

One may read the IC50 as the concentration that inhibits the measured activity by half. A low value points to inhibition by little substance. The term EC50 denotes the concentration needed to bring the measured effect to its halfway point.

The target in assay [1] is Neuronal nicotinic acetylcholine receptor. The experiment in a line: Binding affinity at NAChRs was determined by measuring the displacement of ([3H]Nic) from a preparation of rat cortical membranes. It counts as cell membranes, Membrane.
The species named for assay [2] is Rattus norvegicus. Description: The efficiency of the compound (300 micro M) to stimulate ([3H]DA) release. The format is functional.
The target of assay [3] is Muscarinic acetylcholine receptor. Description: Muscarinic acetylcholine receptor binding (rat cortical membranes) was determined by displacement of [3H]quinuclidinyl benzylate [3H]QNB). (In general: Displacement assays read how much labelled ligand stays bound in the presence of the test substance.)
The target of assay [4] is Acetylcholine receptor; alpha1/beta1/delta/gamma (Homo sapiens, UniProt P02708+P07510+P11230+Q07001). The experiment in a line: (§1) The compound was tested on recombinant human alpha-1-beta-1-gamma-delta cell lines of […] for nicotinic acetylcholine receptor agonist functional potency.
In assay [5] the target is T1, Neuronal acetylcholine receptor; alpha3/beta4 (Homo sapiens, UniProt P30926+P32297). The experiment in a line: The compound was tested on recombinant human alpha3-beta4 cell lines of Human embryonic kidney for nicotinic acetylcholine receptor agonist functional potency. In outline:
(§2)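 Stably transfected human recombinant NAChR cell lines: HEK293 for α2β4, α3β4, α4β4 and α4β2; human RD cells for fetal α1β1γδ muscle receptor. Agonist-evoked Ca2+ entry read as change in [Ca2+]i with fluo-3. Highest concentration tested 300 μM.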

The target in assay [6] is T2, Nicotinic acetylcholine receptor alpha2/beta4 (Homo sapiens, UniProt P30926+Q15822). The experiment in a line: The compound was tested on recombinant human alpha2-beta4 cell lines of Human embryonic kidney for nicotinic acetylcholine receptor agonist functional potency. In outline:
as §2

Assay [7] addresses T3, Neuronal acetylcholine receptor; alpha4/beta4 (Homo sapiens, UniProt P30926+P43681). The experiment in a line: The compound was tested on recombinant human alpha4-beta4 cell lines of Human embryonic kidney for nicotinic acetylcholine receptor agonist functional potency. A digest of the protocol: as §2
Target sequence in this assay (P30926 whole entry): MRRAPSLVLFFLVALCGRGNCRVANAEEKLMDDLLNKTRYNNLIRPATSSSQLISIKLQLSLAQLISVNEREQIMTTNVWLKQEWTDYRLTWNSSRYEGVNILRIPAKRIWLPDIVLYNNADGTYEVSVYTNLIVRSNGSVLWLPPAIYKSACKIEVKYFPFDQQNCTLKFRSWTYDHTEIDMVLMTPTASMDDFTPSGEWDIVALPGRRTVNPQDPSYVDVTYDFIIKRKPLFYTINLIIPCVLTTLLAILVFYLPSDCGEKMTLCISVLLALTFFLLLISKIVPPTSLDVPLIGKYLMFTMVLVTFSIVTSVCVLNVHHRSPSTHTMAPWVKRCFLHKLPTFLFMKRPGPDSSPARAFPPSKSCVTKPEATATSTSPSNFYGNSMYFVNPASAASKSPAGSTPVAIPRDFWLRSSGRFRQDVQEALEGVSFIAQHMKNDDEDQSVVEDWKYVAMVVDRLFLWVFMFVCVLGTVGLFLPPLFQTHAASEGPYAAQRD
Target sequence in this assay (P43681 whole entry): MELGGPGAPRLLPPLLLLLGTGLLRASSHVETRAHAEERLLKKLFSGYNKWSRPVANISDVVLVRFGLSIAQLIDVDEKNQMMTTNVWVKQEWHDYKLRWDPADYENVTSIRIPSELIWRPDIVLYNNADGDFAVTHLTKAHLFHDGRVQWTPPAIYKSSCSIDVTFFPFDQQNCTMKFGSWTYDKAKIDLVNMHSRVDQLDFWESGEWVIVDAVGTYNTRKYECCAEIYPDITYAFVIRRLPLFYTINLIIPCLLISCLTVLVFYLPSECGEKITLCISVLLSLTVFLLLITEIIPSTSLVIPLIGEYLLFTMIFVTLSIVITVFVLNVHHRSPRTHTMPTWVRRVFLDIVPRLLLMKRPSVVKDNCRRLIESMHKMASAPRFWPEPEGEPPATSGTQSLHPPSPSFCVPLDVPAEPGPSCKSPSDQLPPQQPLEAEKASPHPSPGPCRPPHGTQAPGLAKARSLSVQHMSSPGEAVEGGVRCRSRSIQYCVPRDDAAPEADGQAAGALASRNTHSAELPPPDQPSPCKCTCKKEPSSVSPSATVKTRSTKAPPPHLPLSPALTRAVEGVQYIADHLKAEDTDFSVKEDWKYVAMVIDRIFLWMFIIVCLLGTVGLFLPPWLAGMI
Assay [8] addresses Neuronal acetylcholine receptor; alpha4/beta2 (Homo sapiens, UniProt P17787+P43681). The experiment in a line: The compound was tested on recombinant human alpha4-beta2 cell lines of Human embryonic kidney for nicotinic acetylcholine receptor agonist functional potency; IA=inactive. In outline: as §2
The target in assay [9] is T3, Neuronal acetylcholine receptor; alpha4/beta4. The experiment in a line: The compound was tested on recombinant human alpha4-beta4 cell lines of HUman embryonic kidney for nicotinic acetylcholine receptor agonist functional potency. In outline:
as §2
Target sequence in this assay (P43681 whole entry, looked up): as the sequence (P43681 whole entry) above
Target sequence in this assay (P30926 whole entry, looked up): as the sequence (P30926 whole entry) above

Assay [10] concerns the target T1, Neuronal acetylcholine receptor; alpha3/beta4. Description: The compound was tested on recombinant human alpha3-beta4 cell lines of HUman embryonic kidney for nicotinic acetylcholine receptor agonist functional potency. A digest of the protocol:
as §2

The target in assay [11] is T2, Nicotinic acetylcholine receptor alpha2/beta4. Description: The compound was tested on recombinant human alpha2-beta4 cell lines of HUman embryonic kidney for nicotinic acetylcholine receptor agonist efficacy.
Assay [12] concerns the target Muscle-type nicotinic acetylcholine receptor. Described as §1.

T1 sequence (P30926 whole entry): as above
T1 sequence (P32297 whole entry): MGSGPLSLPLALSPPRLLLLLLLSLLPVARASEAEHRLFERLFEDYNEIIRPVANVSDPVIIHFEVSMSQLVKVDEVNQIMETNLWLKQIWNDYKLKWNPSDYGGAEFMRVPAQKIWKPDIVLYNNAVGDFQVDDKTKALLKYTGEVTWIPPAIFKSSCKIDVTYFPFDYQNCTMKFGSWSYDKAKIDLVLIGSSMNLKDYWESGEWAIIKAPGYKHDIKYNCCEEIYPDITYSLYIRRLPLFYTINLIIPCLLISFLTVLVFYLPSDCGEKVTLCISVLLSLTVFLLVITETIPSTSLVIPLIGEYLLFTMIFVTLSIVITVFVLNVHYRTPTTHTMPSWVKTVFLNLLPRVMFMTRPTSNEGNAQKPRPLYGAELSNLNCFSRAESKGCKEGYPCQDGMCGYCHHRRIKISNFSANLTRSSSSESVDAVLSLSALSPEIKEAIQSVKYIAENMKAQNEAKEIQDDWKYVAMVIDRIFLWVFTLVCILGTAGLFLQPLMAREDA
T2 sequence (P02708 whole entry): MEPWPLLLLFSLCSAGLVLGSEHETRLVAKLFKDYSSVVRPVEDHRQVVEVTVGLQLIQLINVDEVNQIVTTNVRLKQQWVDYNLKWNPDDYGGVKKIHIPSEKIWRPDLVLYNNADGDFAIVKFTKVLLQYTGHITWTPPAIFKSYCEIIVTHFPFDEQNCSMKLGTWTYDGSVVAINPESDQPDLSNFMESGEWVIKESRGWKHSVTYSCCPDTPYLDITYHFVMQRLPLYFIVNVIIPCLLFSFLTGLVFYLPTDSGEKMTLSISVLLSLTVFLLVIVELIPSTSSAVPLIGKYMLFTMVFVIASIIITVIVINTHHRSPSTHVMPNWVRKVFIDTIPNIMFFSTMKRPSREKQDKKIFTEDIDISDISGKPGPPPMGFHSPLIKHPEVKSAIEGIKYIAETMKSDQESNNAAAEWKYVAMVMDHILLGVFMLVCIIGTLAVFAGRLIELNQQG
T2 sequence (P30926 whole entry): as the sequence (P30926 whole entry) above
Sequence of Acetylcholine receptor; alpha1/beta1/delta/gamma (P02708 whole entry): as the sequence (P02708 whole entry) above
Sequence of Acetylcholine receptor; alpha1/beta1/delta/gamma (P07510 whole entry): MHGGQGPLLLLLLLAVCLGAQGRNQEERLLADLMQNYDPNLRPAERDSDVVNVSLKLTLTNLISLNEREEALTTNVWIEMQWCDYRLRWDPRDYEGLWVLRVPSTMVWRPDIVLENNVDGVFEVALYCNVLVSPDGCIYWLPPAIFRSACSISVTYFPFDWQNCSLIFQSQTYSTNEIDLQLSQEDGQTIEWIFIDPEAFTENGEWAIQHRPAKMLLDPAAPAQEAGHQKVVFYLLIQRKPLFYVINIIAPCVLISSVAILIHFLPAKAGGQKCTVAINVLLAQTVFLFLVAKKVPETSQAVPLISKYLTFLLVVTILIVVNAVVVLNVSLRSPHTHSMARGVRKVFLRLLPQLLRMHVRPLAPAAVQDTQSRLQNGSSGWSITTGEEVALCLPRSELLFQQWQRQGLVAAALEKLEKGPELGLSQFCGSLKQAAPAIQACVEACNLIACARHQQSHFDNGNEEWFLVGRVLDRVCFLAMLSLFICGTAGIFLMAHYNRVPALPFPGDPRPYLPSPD
Sequence of Acetylcholine receptor; alpha1/beta1/delta/gamma (P11230 whole entry): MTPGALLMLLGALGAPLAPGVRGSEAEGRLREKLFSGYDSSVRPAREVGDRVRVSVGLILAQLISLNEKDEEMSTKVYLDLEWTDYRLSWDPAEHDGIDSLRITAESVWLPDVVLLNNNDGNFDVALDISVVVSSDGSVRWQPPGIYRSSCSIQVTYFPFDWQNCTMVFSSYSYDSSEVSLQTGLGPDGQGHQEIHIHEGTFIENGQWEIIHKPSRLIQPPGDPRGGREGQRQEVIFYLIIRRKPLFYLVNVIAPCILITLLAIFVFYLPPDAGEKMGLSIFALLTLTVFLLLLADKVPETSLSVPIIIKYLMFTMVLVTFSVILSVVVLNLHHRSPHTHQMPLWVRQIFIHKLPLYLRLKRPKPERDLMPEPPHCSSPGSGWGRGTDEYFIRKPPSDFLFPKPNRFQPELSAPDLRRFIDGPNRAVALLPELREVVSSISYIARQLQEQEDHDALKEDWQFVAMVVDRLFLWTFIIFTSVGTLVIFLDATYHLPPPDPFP
Sequence of Acetylcholine receptor; alpha1/beta1/delta/gamma (Q07001 whole entry): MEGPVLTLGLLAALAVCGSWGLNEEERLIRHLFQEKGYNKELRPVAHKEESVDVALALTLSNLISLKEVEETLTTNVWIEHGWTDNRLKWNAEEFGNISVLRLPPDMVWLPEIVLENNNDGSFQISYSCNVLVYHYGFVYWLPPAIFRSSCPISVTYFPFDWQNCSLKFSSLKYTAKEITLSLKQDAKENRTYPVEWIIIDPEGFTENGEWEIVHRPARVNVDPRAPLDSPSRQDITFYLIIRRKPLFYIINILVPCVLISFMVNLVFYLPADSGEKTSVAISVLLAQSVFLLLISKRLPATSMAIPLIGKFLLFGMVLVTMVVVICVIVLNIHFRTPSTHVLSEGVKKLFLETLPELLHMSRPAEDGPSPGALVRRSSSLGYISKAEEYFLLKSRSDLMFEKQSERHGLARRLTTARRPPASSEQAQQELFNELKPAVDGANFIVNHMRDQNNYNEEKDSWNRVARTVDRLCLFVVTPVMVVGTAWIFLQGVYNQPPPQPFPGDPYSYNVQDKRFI
Sequence of Neuronal acetylcholine receptor; alpha4/beta2 (P17787 whole entry): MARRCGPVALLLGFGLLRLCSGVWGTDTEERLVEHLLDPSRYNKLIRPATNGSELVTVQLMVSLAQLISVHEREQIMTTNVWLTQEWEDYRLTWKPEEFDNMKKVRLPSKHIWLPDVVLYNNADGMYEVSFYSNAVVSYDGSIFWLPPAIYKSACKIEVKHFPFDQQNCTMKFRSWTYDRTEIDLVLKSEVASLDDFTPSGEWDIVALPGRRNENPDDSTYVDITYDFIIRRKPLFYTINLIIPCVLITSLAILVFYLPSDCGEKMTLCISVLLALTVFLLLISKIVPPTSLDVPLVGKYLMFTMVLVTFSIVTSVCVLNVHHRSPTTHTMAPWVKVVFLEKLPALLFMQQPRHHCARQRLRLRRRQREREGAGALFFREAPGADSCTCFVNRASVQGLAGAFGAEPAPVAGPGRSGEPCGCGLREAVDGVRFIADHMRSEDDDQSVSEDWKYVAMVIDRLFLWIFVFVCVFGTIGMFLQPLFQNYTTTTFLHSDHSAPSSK
Sequence of Neuronal acetylcholine receptor; alpha4/beta2 (P43681 whole entry): as the sequence (P43681 whole entry) above

Take `CCc1cncc(C2CCCN2C)c1` (stereo not given): the half-inhibitory concentration (IC50) in [1] amounted to 0.011 µM; in [3] it was 5.8 µM. Also, in [2], the Release came to 27.5%.

On to `C#Cc1cncc(C2CCCN2C)c1` (stereo not given), for which the EC50 in assay [4] is 52 µM and 53 µM; in assay [5], 41 µM and 34 µM; in assay [6], 15 µM and 39 µM; in assay [7] it was 25 µM and 23 µM. The IC50 in assay [1] is 0.0046 µM; in assay [3], 10.1 µM. Besides, the Release in assay [2] was found to be 143%.

For the molecule `C#Cc1cncc([C@H]2CCCN2C)c1`, the EC50 is 68 µM in assay [5]; “Not Active” in assay [8]; 31 µM and 8 µM in [9]; 29 µM in assay [6]; 68 µM in assay [10]. The values for the 50% inhibitory concentration (IC50) in assay [1] and in assay [3] were 0.075 µM and 4.5 µM, respectively. The molecule further had a Release in assay [2] of 55%. In addition, the Efficacy in assay [11] amounted to 9%.

In the case of `CN1CCCC1c1cncc(Br)c1` (stereo not given), the values for the IC50 in [1] and in [3] were 0.019 µM and 1.6 µM, respectively. In [2], the Release was determined as 69%.

For `C#Cc1cncc([C@@H]2CCCN2C)c1` [ALTINICLINE], the EC50 is 23 µM and 52 µM in [5]; 5 µM and 49 µM in [6]; 9 µM and 26 µM in assay [7]. Also, the half-maximal inhibitory concentration (IC50) in assay [1] was 0.003 µM; in assay [3], 8.9 µM. For the same molecule, the Release in assay [2] was 163%.

For `CN1CCC[C@H]1c1cccnc1` [NICOTINE], the EC50 in assay [12] was determined as 65 µM; in assay [6] it was 10 µM.

For the origin of these results see ChEMBL document CHEMBL1129686, “(S)-(-)-5-ethynyl-3-(1-methyl-2-pyrrolidinyl)pyridine maleate (SIB-1508Y): a novel anti-parkinsonian agent with selectivity for neuronal nicotinic acetylcholine receptors” (J Med Chem, 1996).
